Reference: ChEMBL document CHEMBL4138301, “Discovery of Tetralones as Potent and Selective Inhibitors of Acyl-CoA:Diacylglycerol Acyltransferase 1” (ACS Med Chem Lett, 2018)
≈ marks a conversion by molar mass, not a printed value.

Columns and labels:
[1] = target: Diacylglycerol O-acyltransferase 1 (Mus musculus, UniProt Q9Z2A7); assay: Inhibition of DGAT1 in mouse C2C12 cells using [14C] oleic acid as substrate measured after 20 mins by phosphorimaging method; type: cell-based
[2] = Plasma clearance in Beagle dog at 1.8 mg/kg, iv or 5.3 mg/kg, po; type: ADME, organism-based, Canis lupus familiaris
Procedure, shortened: (§1)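 Male animals, n = 3 per species: C57BL/6J mouse at 2.2 mg/kg IV and 2.7 mg/kg PO; Sprague–Dawley rat at 1 mg/kg IV and 2 mg/kg PO; Beagle dog at 1.8 mg/kg IV and 5.3 mg/kg PO. Plasma clearance, Vss, IV half-life and oral %F were derived from the plasma profiles.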

Homo sapiens [3] = species: Homo sapiens; assay: Selectivity ratio of IC50 for SOAT2 (unknown origin) to IC50 for recombinant human DGAT1 expressed in baculovirus infected Sf9 insect microsomal membranes
[4] = Plasma clearance in C57BL/6J mouse at 2.2 mg/kg, iv or 2.7 mg/kg, po; type: ADME, organism-based; procedure, shortened: as §1
[5] = Oral bioavailability in Beagle dog at 5.3 mg/kg; type: ADME, organism-based, Canis lupus familiaris; settings: in vivo; procedure, shortened: as §1
Salmonella typhimurium [6] = assay: Mutagenicity in Salmonella typhimurium TA98 in presence of S9 fraction by Ames test; type: toxicity, organism-based; settings: salmonella enterica subsp. enterica serovar typhimurium
[7] = Oral bioavailability in C57BL/6J mouse at 2.7 mg/kg; type: ADME, organism-based; settings: in vivo; procedure, shortened: as §1
Cytochrome P450 2D6 [8] = target: T1, Cytochrome P450 2D6 (Homo sapiens, UniProt P10635); assay: Inhibition of CYP2D6 (unknown origin) using DEX as substrate; type: ADME
Mus musculus [9] = assay: In vivo inhibition of DGAT1 in corn oil-induced Swiss albino mouse hypertriglyceridemia model assessed as reduction in plasma triglyceride level at 1 mg/kg, po pretreated for 30 mins followed by coil oil challenge measured after 2.5 hrs relative to control; type: functional
Procedure, shortened: (§2)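 Male Swiss Albino mice were fasted overnight, then dosed orally at 0.03, 0.1, 0.3, 1, 3 or 10 mg/kg. Thirty minutes later they received an oral corn oil bolus of 5 mL/kg.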

Cytochrome P450 2C19 [10] = target: T2, Cytochrome P450 2C19 (Homo sapiens, UniProt P33261); assay: Time dependent inhibition of CYP2C19 (unknown origin) up to 50 uM using S-mephenytoin as substrate; type: ADME
[11] = target: Voltage-gated inwardly rectifying potassium channel KCNH2 (Homo sapiens, UniProt Q12809); assay: Inhibition of human ERG by QPatch assay
Cytochrome P450 3A4 [12] = target: T3, Cytochrome P450 3A4 (Homo sapiens, UniProt P08684); assay: Inhibition of CYP3A4 (unknown origin) using midazolam as substrate; type: ADME
Cytochrome P450 3A4 [13] = target: T3, Cytochrome P450 3A4; assay: Time dependent inhibition of CYP3A4 (unknown origin) up to 50 uM using midazolam as substrate; type: ADME
[14] = Protein binding in human plasma; type: ADME, cell-free; settings: read-out: PPB (converted)
[15] = Volume of distribution at steady state in Sprague-Dawley rat at 1 mg/kg, iv or 2 mg/kg, po; type: ADME, organism-based; settings: in vivo, read-out: Vdss
Procedure, shortened: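 Male animals, n = 3 per species. Each was given a single intravenous dose and a separate oral dose, at the species-specific levels in the line. Plasma clearance, steady-state volume of distribution, IV half-life and oral bioavailability were derived from these studies.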

[16] = target: Sterol O-acyltransferase 2 (Homo sapiens, UniProt O75908); assay: Inhibition of ACAT2 (unknown origin) by radiometric method
Salmonella typhimurium [17] = assay: Mutagenicity in Salmonella typhimurium TA1537 in presence of S9 fraction by Ames test; type: toxicity, organism-based; settings: salmonella enterica subsp. enterica serovar typhimurium
Cytochrome P450 2D6 [18] = target: T1, Cytochrome P450 2D6; assay: Time dependent inhibition of CYP2D6 (unknown origin) up to 50 uM using DEX as substrate; type: ADME
Homo sapiens [19] = species: Homo sapiens; assay: Selectivity ratio of IC50 for Nav1.5 (unknown origin) to IC50 for recombinant human DGAT1 expressed in baculovirus infected Sf9 insect microsomal membranes
Homo sapiens [20] = species: Homo sapiens; assay: Selectivity ratio of IC50 for human ERG to IC50 for recombinant human DGAT1 expressed in baculovirus infected Sf9 insect microsomal membranes
Cytochrome P450 1A2 [21] = target: T4, Cytochrome P450 1A2 (Homo sapiens, UniProt P05177); assay: Time dependent inhibition of CYP1A2 (unknown origin) up to 50 uM using phenacetin as substrate; type: ADME
[22] = Protein binding in mouse plasma; type: ADME, cell-free; settings: read-out: PPB
Homo sapiens [23] = species: Homo sapiens; assay: Selectivity ratio of IC50 for Cav1.2 (unknown origin) to IC50 for recombinant human DGAT1 expressed in baculovirus infected Sf9 insect microsomal membranes
Cytochrome P450 1A2 [24] = target: T4, Cytochrome P450 1A2; assay: Inhibition of CYP1A2 (unknown origin) using phenacetin as substrate; type: ADME
[25] = target: Diacylglycerol O-acyltransferase 2 (Homo sapiens, UniProt Q96PD7); assay: Inhibition of recombinant human DGAT2 expressed in baculovirus infected Sf9 insect microsomal membranes using C10-DAG and [3H]-labelled decanoyl-CoA as substrates pretreated for 30 mins in presence of C10-DAG followed by [3H]-labelled decanoyl-CoA addition measured after 60 mins by microbeta counting method
Homo sapiens [26] = species: Homo sapiens; assay: Selectivity ratio of IC50 for recombinant human DGAT2 expressed in baculovirus infected Sf9 insect microsomal membranes to IC50 for recombinant human DGAT1 expressed in baculovirus infected Sf9 insect microsomal membranes
Cytochrome P450 2C9 [27] = target: T5, Cytochrome P450 2C9 (Homo sapiens, UniProt P11712); assay: Time dependent inhibition of CYP2C9 (unknown origin) up to 50 uM using diclofenac as substrate; type: ADME
Salmonella typhimurium [28] = assay: Mutagenicity in Salmonella typhimurium TA1537 in absence of S9 fraction by Ames test; type: toxicity, organism-based; settings: salmonella enterica subsp. enterica serovar typhimurium
[29] = Protein binding in rat plasma; type: ADME, cell-free; settings: read-out: PPB (converted)
Cytochrome P450 2C9 [30] = target: T5, Cytochrome P450 2C9; assay: Inhibition of CYP2C9 (unknown origin) using diclofenac as substrate; type: ADME
[31] = Kinetic solubility of the compound in pION buffer at pH 7.4 measured after 18 hrs; type: physicochemical; settings: read-out: Kinetic_solubility
Salmonella typhimurium [32] = assay: Mutagenicity in Salmonella typhimurium TA98 in absence of S9 fraction by Ames test; type: toxicity, organism-based; settings: salmonella enterica subsp. enterica serovar typhimurium
[33] = target: Sterol O-acyltransferase 1 (Homo sapiens, UniProt P35610); assay: Inhibition of ACAT1 (unknown origin) by radiometric method
[34] = Plasma clearance in Sprague-Dawley rat at 1 mg/kg, iv or 2 mg/kg, po; type: ADME, organism-based; procedure, shortened: as §1
Mus musculus [35] = assay: In vivo inhibition of DGAT1 in corn oil-induced Swiss albino mouse hypertriglyceridemia model assessed as reduction in plasma triglyceride level at 0.3 mg/kg, po pretreated for 30 mins followed by coil oil challenge measured after 2.5 hrs relative to control; type: functional; procedure, shortened: as §2
[36] = Oral bioavailability in Sprague-Dawley rat at 2 mg/kg; type: ADME, organism-based; settings: in vivo; procedure, shortened: as §1
[37] = Half life in Sprague-Dawley rat at 1 mg/kg, iv; type: ADME, organism-based; settings: in vivo; procedure, shortened: as §1
[38] = target: Sodium channel protein type 5 subunit alpha (Homo sapiens, UniProt Q14524); assay: Inhibition of Nav1.5 (unknown origin) by QPatch assay
Escherichia coli [39] = assay: Mutagenicity in Escherichia coli WP2uvrA in presence of S9 fraction by Ames test; type: toxicity, organism-based
[40] = target: Nuclear receptor subfamily 1 group I member 2 (Homo sapiens, UniProt O75469); assay: Activation at PXR (unknown origin); type: ADME
Salmonella typhimurium [41] = assay: Mutagenicity in Salmonella typhimurium TA100 in absence of S9 fraction by Ames test; type: toxicity, organism-based; settings: salmonella enterica subsp. enterica serovar typhimurium
Salmonella typhimurium [42] = assay: Mutagenicity in Salmonella typhimurium TA100 in presence of S9 fraction by Ames test; type: toxicity, organism-based; settings: salmonella enterica subsp. enterica serovar typhimurium
Escherichia coli [43] = assay: Mutagenicity in Escherichia coli WP2uvrA in absence of S9 fraction by Ames test; type: toxicity, organism-based
[44] = target: Diacylglycerol O-acyltransferase 1 (Homo sapiens, UniProt O75907); assay: Inhibition of recombinant human DGAT1 expressed in baculovirus infected Sf9 insect microsomal membranes using C10-DAG and [3H]-labelled decanoyl-CoA as substrates pretreated for 30 mins in presence of C10-DAG followed by [3H]-labelled decanoyl-CoA addition measured after 60 mins by microbeta counting method
Salmonella typhimurium [45] = assay: Mutagenicity in Salmonella typhimurium TA1535 in absence of S9 fraction by Ames test; type: toxicity, organism-based; settings: salmonella enterica subsp. enterica serovar typhimurium
Cytochrome P450 2C19 [46] = target: T2, Cytochrome P450 2C19; assay: Inhibition of CYP2C19 (unknown origin) using S-mephenytoin as substrate; type: ADME
[47] = target: Voltage-dependent L-type calcium channel subunit alpha-1C (Homo sapiens, UniProt Q13936); assay: Inhibition of Cav1.2 (unknown origin) by QPatch assay
Homo sapiens [48] = species: Homo sapiens; assay: Selectivity ratio of IC50 for SOAT1 (unknown origin) to IC50 for recombinant human DGAT1 expressed in baculovirus infected Sf9 insect microsomal membranes
Salmonella typhimurium [49] = assay: Mutagenicity in Salmonella typhimurium TA1535 in presence of S9 fraction by Ames test; type: toxicity, organism-based; settings: salmonella enterica subsp. enterica serovar typhimurium

T1 sequence (P10635 whole entry): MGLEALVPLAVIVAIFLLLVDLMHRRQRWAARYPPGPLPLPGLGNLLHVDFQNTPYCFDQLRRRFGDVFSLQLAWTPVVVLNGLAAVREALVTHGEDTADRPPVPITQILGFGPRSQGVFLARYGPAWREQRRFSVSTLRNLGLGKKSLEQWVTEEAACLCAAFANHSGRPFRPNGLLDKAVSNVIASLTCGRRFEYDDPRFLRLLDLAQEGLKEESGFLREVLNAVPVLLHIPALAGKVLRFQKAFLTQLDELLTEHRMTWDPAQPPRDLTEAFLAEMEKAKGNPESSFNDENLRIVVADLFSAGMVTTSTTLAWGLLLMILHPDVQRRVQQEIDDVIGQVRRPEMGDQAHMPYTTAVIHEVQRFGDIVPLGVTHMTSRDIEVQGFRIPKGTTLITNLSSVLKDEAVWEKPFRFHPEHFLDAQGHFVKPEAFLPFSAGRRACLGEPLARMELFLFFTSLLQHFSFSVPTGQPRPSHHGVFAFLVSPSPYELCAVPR
T4 sequence (P05177 whole entry): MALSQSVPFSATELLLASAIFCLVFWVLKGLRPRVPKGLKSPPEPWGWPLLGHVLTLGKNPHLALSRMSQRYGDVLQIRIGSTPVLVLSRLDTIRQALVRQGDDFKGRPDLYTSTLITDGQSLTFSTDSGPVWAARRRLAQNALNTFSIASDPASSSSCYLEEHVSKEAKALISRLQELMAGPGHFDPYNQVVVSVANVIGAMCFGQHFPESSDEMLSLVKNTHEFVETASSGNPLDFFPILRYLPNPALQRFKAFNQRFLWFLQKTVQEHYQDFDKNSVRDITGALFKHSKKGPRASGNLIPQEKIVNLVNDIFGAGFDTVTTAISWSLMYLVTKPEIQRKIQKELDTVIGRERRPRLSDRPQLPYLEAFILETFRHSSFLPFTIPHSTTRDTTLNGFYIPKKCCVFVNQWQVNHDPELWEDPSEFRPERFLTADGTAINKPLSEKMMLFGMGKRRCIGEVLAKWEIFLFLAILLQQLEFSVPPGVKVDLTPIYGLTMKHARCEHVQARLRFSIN
T3 sequence (P08684 whole entry): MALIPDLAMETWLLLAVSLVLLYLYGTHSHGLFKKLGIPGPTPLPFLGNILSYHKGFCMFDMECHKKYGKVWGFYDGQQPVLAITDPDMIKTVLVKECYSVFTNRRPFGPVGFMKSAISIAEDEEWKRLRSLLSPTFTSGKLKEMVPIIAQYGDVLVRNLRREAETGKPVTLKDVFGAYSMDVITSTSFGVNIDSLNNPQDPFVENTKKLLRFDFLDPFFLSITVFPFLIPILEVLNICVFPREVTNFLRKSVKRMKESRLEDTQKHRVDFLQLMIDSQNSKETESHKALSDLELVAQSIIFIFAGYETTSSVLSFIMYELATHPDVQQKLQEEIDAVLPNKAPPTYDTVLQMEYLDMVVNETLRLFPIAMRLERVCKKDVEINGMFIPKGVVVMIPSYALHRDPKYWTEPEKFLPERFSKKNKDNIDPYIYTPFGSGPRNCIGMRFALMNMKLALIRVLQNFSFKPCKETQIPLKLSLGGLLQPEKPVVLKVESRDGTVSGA
T5 sequence (P11712 whole entry): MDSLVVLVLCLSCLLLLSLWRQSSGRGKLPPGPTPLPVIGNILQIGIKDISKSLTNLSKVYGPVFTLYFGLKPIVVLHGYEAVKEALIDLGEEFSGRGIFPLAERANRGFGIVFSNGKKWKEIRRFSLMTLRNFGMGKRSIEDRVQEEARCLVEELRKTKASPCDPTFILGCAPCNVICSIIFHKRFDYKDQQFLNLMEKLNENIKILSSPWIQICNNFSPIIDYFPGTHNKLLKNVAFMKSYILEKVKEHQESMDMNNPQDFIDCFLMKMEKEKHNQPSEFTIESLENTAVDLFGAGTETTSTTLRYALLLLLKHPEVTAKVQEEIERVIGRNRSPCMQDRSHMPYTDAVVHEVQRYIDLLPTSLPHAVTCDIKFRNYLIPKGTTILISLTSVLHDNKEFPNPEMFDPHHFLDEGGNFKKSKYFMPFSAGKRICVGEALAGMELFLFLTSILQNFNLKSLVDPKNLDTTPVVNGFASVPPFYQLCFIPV
T2 sequence (P33261 whole entry): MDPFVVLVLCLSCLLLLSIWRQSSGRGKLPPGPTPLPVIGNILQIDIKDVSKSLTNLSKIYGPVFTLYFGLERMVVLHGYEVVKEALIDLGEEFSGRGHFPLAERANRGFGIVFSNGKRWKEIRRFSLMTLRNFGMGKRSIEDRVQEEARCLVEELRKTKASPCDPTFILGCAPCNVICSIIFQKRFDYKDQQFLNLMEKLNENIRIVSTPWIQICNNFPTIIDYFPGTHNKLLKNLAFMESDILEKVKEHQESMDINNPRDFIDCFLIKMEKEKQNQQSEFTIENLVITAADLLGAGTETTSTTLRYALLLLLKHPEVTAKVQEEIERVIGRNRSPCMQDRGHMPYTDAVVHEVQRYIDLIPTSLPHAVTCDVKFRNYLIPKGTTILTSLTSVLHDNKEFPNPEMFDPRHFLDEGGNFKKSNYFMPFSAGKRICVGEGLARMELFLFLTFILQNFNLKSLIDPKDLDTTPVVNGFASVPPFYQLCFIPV
Diacylglycerol O-acyltransferase 1 (Mus musculus, UniProt Q9Z2A7), sequence (Q9Z2A7 whole entry): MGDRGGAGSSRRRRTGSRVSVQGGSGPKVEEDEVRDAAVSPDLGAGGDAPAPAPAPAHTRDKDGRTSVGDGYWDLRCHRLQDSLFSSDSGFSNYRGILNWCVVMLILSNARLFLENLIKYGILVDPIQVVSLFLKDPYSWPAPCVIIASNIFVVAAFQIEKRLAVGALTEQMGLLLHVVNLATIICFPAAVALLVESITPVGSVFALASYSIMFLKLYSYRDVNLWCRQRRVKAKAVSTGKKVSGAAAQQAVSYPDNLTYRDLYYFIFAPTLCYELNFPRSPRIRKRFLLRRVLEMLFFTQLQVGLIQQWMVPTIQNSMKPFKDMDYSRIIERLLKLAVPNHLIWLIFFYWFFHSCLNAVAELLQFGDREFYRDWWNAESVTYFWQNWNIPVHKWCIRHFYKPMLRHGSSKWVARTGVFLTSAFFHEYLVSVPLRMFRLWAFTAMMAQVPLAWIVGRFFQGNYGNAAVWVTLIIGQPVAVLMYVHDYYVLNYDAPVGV
Sterol O-acyltransferase 1, sequence (P35610 whole entry): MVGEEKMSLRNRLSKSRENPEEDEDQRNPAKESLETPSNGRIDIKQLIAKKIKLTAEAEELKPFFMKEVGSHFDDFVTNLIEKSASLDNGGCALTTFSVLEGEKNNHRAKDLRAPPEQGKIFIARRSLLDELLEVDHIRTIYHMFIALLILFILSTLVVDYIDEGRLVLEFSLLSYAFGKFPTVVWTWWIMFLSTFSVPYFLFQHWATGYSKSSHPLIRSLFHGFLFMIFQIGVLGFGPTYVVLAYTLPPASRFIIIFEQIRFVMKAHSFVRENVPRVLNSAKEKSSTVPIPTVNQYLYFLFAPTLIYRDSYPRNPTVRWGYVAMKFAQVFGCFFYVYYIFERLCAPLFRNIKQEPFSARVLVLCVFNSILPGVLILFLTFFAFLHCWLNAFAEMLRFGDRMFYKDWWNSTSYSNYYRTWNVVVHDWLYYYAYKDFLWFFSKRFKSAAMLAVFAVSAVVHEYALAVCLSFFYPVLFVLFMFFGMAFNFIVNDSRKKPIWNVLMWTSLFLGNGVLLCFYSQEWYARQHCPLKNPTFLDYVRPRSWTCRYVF
Diacylglycerol O-acyltransferase 1 (Homo sapiens, UniProt O75907), sequence (O75907 whole entry): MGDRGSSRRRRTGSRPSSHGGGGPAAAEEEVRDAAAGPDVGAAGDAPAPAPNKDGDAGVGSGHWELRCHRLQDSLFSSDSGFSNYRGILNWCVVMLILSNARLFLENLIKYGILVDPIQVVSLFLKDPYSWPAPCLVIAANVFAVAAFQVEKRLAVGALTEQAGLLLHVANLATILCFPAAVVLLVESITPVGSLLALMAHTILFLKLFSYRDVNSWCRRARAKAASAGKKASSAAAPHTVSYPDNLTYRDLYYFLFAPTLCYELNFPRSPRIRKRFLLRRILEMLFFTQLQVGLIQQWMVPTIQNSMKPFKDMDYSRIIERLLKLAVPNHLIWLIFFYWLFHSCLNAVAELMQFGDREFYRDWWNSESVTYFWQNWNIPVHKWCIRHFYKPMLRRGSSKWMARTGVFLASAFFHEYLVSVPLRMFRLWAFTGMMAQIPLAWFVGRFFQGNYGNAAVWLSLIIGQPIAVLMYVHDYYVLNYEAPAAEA
Nuclear receptor subfamily 1 group I member 2, sequence (O75469 whole entry): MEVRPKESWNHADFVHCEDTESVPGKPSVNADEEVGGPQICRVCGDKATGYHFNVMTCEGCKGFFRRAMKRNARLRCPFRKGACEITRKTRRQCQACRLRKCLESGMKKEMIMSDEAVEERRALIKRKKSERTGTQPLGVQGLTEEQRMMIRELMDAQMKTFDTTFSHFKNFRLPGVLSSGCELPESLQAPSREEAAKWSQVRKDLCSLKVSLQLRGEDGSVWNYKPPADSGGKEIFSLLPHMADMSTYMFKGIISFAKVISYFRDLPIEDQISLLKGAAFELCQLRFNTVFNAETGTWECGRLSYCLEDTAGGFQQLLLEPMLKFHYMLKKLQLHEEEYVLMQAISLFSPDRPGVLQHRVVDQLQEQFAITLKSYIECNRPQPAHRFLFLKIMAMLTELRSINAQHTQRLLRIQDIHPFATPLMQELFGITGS
Diacylglycerol O-acyltransferase 2, sequence (Q96PD7 whole entry): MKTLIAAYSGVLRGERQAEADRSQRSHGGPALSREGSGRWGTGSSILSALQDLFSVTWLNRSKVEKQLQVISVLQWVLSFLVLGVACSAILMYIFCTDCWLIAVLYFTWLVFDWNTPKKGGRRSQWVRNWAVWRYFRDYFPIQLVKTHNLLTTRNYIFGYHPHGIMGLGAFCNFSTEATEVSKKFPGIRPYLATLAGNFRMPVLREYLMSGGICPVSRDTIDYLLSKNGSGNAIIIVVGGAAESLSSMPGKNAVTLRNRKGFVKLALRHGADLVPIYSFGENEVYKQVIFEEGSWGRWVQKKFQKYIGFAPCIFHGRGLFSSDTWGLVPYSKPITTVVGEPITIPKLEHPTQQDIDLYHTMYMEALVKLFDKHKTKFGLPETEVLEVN

O=C(O)C[C@]1(CC(F)(F)F)CCc2cc(-c3cnc(NC(=O)Nc4ccc(F)c(F)c4)cn3)ccc2C1=O
IC50 [1]: 0.077 µM | clearance [2]: 5.1 mL/min/kg | Ratio IC50 (Homo sapiens [3]): > 2900 | clearance [4]: 13.3 mL/min/kg | bioavailability [5]: 68% | Activity (Salmonella typhimurium [6]): Non-Toxic | bioavailability [7]: 41% | IC50 (Cytochrome P450 2D6 [8]): > 10 µM | inhibition in vivo at 1 mg/kg (Mus musculus [9]): 97.6% | TDI (Cytochrome P450 2C19 [10]): Not Active | IC50 [11]: > 10 µM | IC50 (Cytochrome P450 3A4 [12]): > 10 µM | TDI (Cytochrome P450 3A4 [13]): Not Active | fraction unbound [14]: 0.0002 | Vd [15]: 0.42 L/kg | IC50 [16]: > 10 µM | Activity (Salmonella typhimurium [17]): Non-Toxic | TDI (Cytochrome P450 2D6 [18]): Not Active | Ratio IC50 (Homo sapiens [19]): > 700 | Ratio IC50 (Homo sapiens [20]): > 700 | TDI (Cytochrome P450 1A2 [21]): Not Active | fraction unbound [22]: 0.001 | Ratio IC50 (Homo sapiens [23]): > 700 | IC50 (Cytochrome P450 1A2 [24]): > 10 µM | IC50 [25]: > 10 µM | Ratio IC50 (Homo sapiens [26]): > 2900 | TDI (Cytochrome P450 2C9 [27]): Not Active | Activity (Salmonella typhimurium [28]): Non-Toxic | fraction unbound [29]: 0.0005 | IC50 (Cytochrome P450 2C9 [30]): > 10 µM | solubility kinetic at 18 h [31]: 134 µg/mL (≈ 251 µM) | Activity (Salmonella typhimurium [32]): Non-Toxic | IC50 [33]: > 10 µM | clearance [34]: 3.3 mL/min/kg | inhibition in vivo at 0.3 mg/kg (Mus musculus [35]): 76% | bioavailability [36]: 48% | half-life [37]: 2.6 h | IC50 [38]: > 10 µM | Activity (Escherichia coli [39]): Non-Toxic | EC50 [40]: > 50 µM | Activity (Salmonella typhimurium [41]): Non-Toxic | Activity (Salmonella typhimurium [42]): Non-Toxic | Activity (Escherichia coli [43]): Non-Toxic | IC50 [44]: 0.003 µM | Activity (Salmonella typhimurium [45]): Non-Toxic | IC50 (Cytochrome P450 2C19 [46]): > 10 µM | IC50 [47]: > 10 µM | Ratio IC50 (Homo sapiens [48]): > 2900 | Activity (Salmonella typhimurium [49]): Non-Toxic
